# In ChEMBL document CHEMBL4014309, “Development of an Acrylate Derivative Targeting the NLRP3 Inflammasome for the Treatment of Inflammatory Bowel Disease” (J Med Chem, 2017):
# Activity calls are given as the source filed them. The rule behind the calls is not given here.
# Key:
# [1] = molecular target: NACHT, LRR and PYD domains-containing protein 3 (Homo sapiens) (UniProt Q96P20); experiment: Inhibition of recombinant human NLRP3 ATPase assessed as hydrolysis of ATP at 100 uM preincubated for 15 mins followed by addition of ATP measured after 40 mins by ADP-Glo assay
# Chain of NACHT, LRR and PYD domains-containing protein 3 (Homo sapiens) (Q96P20 whole entry, the tested form may be a part): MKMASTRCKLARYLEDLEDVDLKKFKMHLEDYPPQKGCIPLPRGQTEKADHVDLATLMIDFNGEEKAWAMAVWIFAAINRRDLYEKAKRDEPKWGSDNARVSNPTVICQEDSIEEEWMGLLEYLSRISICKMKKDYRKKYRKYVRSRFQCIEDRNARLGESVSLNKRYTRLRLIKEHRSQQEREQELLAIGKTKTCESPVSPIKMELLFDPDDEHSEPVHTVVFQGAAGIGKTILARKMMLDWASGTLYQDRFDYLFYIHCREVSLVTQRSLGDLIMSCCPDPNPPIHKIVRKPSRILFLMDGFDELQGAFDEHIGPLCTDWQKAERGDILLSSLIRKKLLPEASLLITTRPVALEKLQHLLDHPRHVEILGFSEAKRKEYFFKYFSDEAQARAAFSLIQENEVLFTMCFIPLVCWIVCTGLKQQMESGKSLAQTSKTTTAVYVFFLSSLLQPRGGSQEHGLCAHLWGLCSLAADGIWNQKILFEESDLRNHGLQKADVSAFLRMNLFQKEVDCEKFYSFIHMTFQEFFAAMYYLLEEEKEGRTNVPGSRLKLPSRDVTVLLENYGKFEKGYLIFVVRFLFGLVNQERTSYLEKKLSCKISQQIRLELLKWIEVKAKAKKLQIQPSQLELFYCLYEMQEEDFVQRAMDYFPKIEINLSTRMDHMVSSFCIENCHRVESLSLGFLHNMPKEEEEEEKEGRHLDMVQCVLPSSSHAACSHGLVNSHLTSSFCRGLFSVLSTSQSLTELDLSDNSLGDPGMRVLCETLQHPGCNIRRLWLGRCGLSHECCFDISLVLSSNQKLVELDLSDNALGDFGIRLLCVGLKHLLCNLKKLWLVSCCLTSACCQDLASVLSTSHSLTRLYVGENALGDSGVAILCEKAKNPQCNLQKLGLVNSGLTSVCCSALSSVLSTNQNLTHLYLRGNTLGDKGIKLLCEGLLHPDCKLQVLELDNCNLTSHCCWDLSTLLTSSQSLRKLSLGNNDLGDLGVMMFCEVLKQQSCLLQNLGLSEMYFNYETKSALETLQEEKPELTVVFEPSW
# In short: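 Human recombinant NLRP3 (0.105 µg) in 20 mM Tris-HCl pH 7.8, 133 mM NaCl, 20 mM MgCl2, 3 mM KCl, 0.56 mM EDTA, 0.5% DMSO. Compound (100 or 50 µM) was preincubated 15 min at 37 °C, then ATP (250 µM) was added for 40 min at 37 °C. ADP was read by ADP-Glo luminescence. Result is % inhibition vs vehicle; mean ± SEM, ≥3 experiments.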
# Rattus norvegicus [2] = experiment: Antiinflammatory activity in DNBS-induced Sprague-Dawley rat colitis model assessed as DNBS-induced macroscopic damage score at 50 mg/kg/day, ig administered as suspension in olive oil for 6 days simulatneously with 6 days of DNBS-challenge (reference value: 8.6 +/- 0.6); assay type: functional
# Rattus norvegicus [3] = experiment: Anti-inflammatory activity in DNBS-induced Sprague-Dawley rat colitis model assessed as DNBS-induced TNFalpha levels in colon at 12.5 mg/kg/day, ig for 6 days simulatneously with 6 days of DNBS-challenge by ELISA (reference value: 5.9 +/- 0.6 pg/mg); assay type: functional
# [4] = molecular target: NACHT, LRR and PYD domains-containing protein 3 (Mus musculus) (UniProt Q8R4B8); experiment: Inhibition of NLRP3 inflammasome in LPS-primed C57BL/6 mouse bone marrow derived macrophages assessed as reduction in nigericin-induced IL-1beta production at 10 uM preincubated for 1 hr followed by stimulation with nigericin measured after 30 mins by ELISA
# Chain of NACHT, LRR and PYD domains-containing protein 3 (Mus musculus) (Q8R4B8 whole entry, the tested form may be a part): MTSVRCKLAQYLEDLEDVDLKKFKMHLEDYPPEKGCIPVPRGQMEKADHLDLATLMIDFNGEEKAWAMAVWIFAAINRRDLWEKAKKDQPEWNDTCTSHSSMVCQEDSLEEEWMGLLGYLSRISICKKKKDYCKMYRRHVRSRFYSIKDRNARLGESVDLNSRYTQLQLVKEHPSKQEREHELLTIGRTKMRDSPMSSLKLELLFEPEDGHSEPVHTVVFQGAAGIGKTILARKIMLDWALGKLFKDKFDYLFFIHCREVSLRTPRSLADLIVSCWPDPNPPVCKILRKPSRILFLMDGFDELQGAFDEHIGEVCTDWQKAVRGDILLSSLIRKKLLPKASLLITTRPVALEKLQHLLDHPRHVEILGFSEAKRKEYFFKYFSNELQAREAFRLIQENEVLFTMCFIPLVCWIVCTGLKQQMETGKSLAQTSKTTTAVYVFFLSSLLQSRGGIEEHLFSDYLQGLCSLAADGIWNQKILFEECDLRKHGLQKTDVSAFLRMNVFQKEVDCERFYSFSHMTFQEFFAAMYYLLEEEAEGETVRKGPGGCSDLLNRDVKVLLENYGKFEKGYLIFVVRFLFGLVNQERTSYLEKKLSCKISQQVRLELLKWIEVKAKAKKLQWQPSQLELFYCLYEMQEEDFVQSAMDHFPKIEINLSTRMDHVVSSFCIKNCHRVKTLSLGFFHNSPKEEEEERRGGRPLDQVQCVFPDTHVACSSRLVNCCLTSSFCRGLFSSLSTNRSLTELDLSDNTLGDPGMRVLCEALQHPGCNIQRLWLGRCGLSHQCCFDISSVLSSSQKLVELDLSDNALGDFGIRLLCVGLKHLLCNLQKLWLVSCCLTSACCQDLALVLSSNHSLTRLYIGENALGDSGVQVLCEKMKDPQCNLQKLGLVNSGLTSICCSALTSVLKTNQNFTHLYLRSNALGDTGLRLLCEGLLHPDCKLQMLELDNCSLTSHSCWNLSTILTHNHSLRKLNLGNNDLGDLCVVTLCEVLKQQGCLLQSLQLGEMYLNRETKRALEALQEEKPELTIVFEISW
# In short: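 Bone marrow macrophages from C57BL/6 mice, differentiated with 20% L-cell medium, primed with LPS (1 µg/mL, 3 h). Test agent or vehicle was added for 1 h, then ATP (5 mM, 30 min) or nigericin (10 µM, 30 min). IL-1β in the medium was measured by ELISA. LDH in the medium was measured colorimetrically as % of total cellular LDH.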
# [5] = Cytotoxicity against human THP1 cells assessed as cell viability at 100 uM after 72 hrs by MTT assay; assay type: cell-based; conditions: THP-1 cells, read-out: Activity
# In short: (§1)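 Human THP-1 cells were exposed to 0.1–100 µM for 72 h, and viability was read by MTT. TC50 is the concentration that cuts viability by 50%; percent viable cells at 100 µM is also reported. Mean ± SEM of ≥3 experiments.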
# Duodenum = experiment: Drug metabolism in Sprague-Dawley rat duodenum assessed as 2-(2-chlorobenzyl)acrylic acid level at 12.5 mg as suspension in olive oil measured after 2 hrs by UHPLC-MS analysis; assay type: ADME, tissue-based; conditions: in vivo
# Rattus norvegicus [6] = experiment: Toxicity in Sprague-Dawley rat at 50 mg/kg/day, ig; assay type: organism-based; conditions: in vivo, po
# In short: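 Rats received intrarectal DNBS (15 mg in 0.25 mL 50% ethanol) or none. Dosing was intragastric for 6 days from induction: compound 12.5–50 mg/kg/day in 0.2 mL olive oil, or dexamethasone 1 mg/kg/day in 0.2 mL 1% methylcellulose. Body weight change was recorded at end; n = 10, mean ± SEM.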
# Liver = experiment: Drug metabolism in Sprague-Dawley rat liver microsomes assessed as formation of 2-(2-chlorobenzyl)acrylic acid at 100 uM up to 2 hrs in absence of NADPH by UHPLC-MS analysis; assay type: ADME, microsome
# [7] = Cytotoxicity against human THP1 cells assessed as reduction in cell viability after 72 hrs by MTT assay; assay type: cell-based; conditions: THP-1 cells, read-out: TC50; in short: as §1
# Jejunum = experiment: Drug metabolism in Sprague-Dawley rat jejunum assessed as 2-(2-chlorobenzyl)acrylic acid level at 12.5 mg as suspension in olive oil measured after 2 hrs by UHPLC-M; assay type: ADME, tissue-based; conditions: in vivo
# [8] = Solubility of the compound in PBS at 1.56 mg […] and pH 7.4 after 24 hrs by UHPLC-MS analysis; assay type: physicochemical
# Mus musculus = organism: Mus musculus; experiment: Inhibition of NF-kB signaling pathway in C57BL/6 mouse bone marrow derived macrophages assessed as reduction in LPS-induced IL-6 gene expression at 10 to 100 uM preincubated for 30 mins followed by LPS stimulation measured after 4 hrs by qRT-PCR analysis
# In short: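 C57BL/6 bone marrow macrophages, differentiated with 20% L-cell medium, were preincubated with compound for 30 min. They were then left untreated or given LPS (1 ng/mL, 4 h). Tnfa, Il6 and Il1b expression was measured by quantitative RT-PCR as 2^-ΔΔCt.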
# [9] = molecular target: NACHT, LRR and PYD domains-containing protein 3 (Homo sapiens) (UniProt Q96P20); experiment: Inhibition of NLRP3 in PMA-differentiated and LPS-primed human THP1 cells assessed as decrease in ATP-induced pyroptosis measured as LDH activity at 10 uM preincubated for 1 hr followed by ATP addition measured after 1 hr by colorimetric assay relative to control
# In short: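 THP-1 cells were PMA-differentiated and LPS-primed, then pretreated with vehicle or compound (10 µM, 1 h). Pyroptosis was triggered with ATP (5 mM). LDH in supernatant was measured colorimetrically 1 h after ATP and expressed as percent decrease versus vehicle, mean ± SEM of ≥3 experiments.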
# Rattus norvegicus [10] = experiment: Antiinflammatory activity in DNBS-induced Sprague-Dawley rat colitis model assessed as DNBS-induced decrease in colonic length at 50 mg/kg/day, ig administered as suspension in olive oil for 6 days simulatneously with 6 days of DNBS-challenge (reference value: -34.4%); assay type: functional; set-up: scale not given: the % may be the effect or the level left
# HEK293 = experiment: Cytotoxicity against HEK293 cells assessed as extracellular LDH level at 10 to 100 uM after 24 hrs; assay type: cell-based; conditions: human, hek293, 24 h
# Rattus norvegicus [11] = experiment: Antiinflammatory activity in DNBS-induced Sprague-Dawley rat colitis model assessed as reduction in DNBS-induced spleen weight increase by measuring increase in spleen weight at 25 mg/kg/day, ig administered as suspension in olive oil for 6 days simulatneously with 6 days of DNBS-challenge measured daily during compound dosing (reference value: 39.3%); assay type: functional; set-up: scale not given: the % may be the effect or the level left
# In short: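 Spleen weight was used as an index of systemic inflammation. Rats had intrarectal DNBS (15 mg/0.25 mL 50% ethanol) and 6 days of intragastric dosing: 1 mg/kg/day in 1% methylcellulose, or 12.5–50 mg/kg/day in 0.2 mL olive oil. The spleen was weighed at sacrifice and expressed as percent increase versus control, n = 10.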
# [12] = Drug metabolism in Sprague-Dawley rat ileum tract assessed as 2-(2-chlorobenzyl)acrylic acid level at 12.5 mg as suspension in olive oil measured after 2 hrs by UHPLC-M; assay type: ADME; conditions: in vivo
# [13] = Stability of the compound in simulated gastric fluid at 1.56 mg as suspension in olive oil and pH 2 after 2 hrs by UHPLC-MS analysis
# In short: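 1.56 mg suspended in 100 µL olive oil, mixed with 100 µL SGF (pH 2, pepsin 3.2 mg/mL) for 2 h at 37 °C with shaking. Then 200 µL SIF (pH 7, pancreatin 2 mg/mL) was added for a further 2 h. Dedicated samples at 0, 30, 60 and 120 min were extracted with acetonitrile and analysed by UHPLC-MS. ≥3 repeats.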
# Rattus norvegicus [14] = experiment: Antiinflammatory activity in DNBS-induced Sprague-Dawley rat colitis model assessed as DNBS-induced decrease in colonic length at 12.5 mg/kg/day, ig administered as suspension in olive oil for 6 days simulatneously with 6 days of DNBS-challenge (reference value: -34.4%); assay type: functional; set-up: scale not given: the % may be the effect or the level left
smiles,measurement,setting,value
C=C(Cc1ccccc1Cl)C(=O)OCC,inhibition,[1],52%
same,Activity_index,Rattus norvegicus [2],2.8
same,Activity,Rattus norvegicus [3],3.5 pg/mg
same,inhibition,[4],Active
same,"viability at 72 h, 100 µM",[5],96.6%
same,Drug metabolism,Duodenum,Metabolite_Detected
same,Activity,Rattus norvegicus [6],Non-Toxic
same,Drug metabolism,Liver,Metabolite_Detected
same,CC50 at 72 h,[7],> 100 µM
same,Drug metabolism,Jejunum,Metabolite_Detected
same,solubility at 24 h,[8],6 µg/mL
same,inhibition,Mus musculus,Active
same,inhibition,[9],33.6%
same,Activity,Rattus norvegicus [10],-8%
same,Activity,HEK293,Non-Toxic
same,Activity,Rattus norvegicus [11],4.3%
same,Drug metabolism,[12],Metabolite_Detected
same,Stability,[13],> 99.5%
same,Activity,Rattus norvegicus [14],-19%
